Results from ChEMBL document CHEMBL4651341, “The discovery of a novel series of compounds with single-dose efficacy against juvenile and adult Schistosoma species” (PLoS Negl Trop Dis, 2021).
Values after ≈ are worked out from the molar mass of the structure shown.

How the values were obtained:
[1] = Partition coefficient of compound between n-octanol and PBS (pH7.4); assay type: physicochemical; details: octanol/water, pH 7.4
Procedure, shortened: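 Shake-flask method using octanol and PBS pH 7.4, each pre-saturated with the other. Compound was shaken 2 h at 850 rpm, 25 °C, then the phases were separated by centrifugation and both layers diluted and analysed by LC-MS/MS. LogD = log(octanol AUC × relative dilution / buffer AUC).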

[2] = Solubility at 25 degC of compound (diluted from DMSO) in PBS at pH 7.4 determined after 24h (1h sonication, 22h shaking, 1h sonication) by LCMS/MS; assay type: physicochemical
Schistosoma mansoni [3] = test: (§1) Concentration required to kill 50% of 42 day old worms 5 days after drug treatment.; assay type: functional, organism-based; details: Puerto Rican, 120 h
Procedure, shortened: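 Adult S. mansoni were perfused from CD1 mice 6 weeks post-infection and washed. They were cultured 3 pairs per well in 1 mL DMEM with 2 mM glutamine, penicillin/streptomycin and 10% FCS […] at 37 °C, 5% CO2. Viability of individual worms was scored on day 5 (120 h).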

Schistosoma mansoni [4] = test: Concentration required to kill 50% of 21 day old worms 5 days after drug treatment.; assay type: functional, organism-based; details: Puerto Rican, 120 h
Procedure, shortened: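 Juvenile S. mansoni (Puerto Rican strain) were perfused from CD1 mice 3 weeks post-infection and washed. They were cultured 6–8 per well in 200 µL DMEM with 2 mM glutamine, penicillin/streptomycin and 10% FCS at 37 °C, 5% CO2. Viability of individual worms was scored on day 5 after dosing (120 h).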

[5] = Concentration required to kill 50% MRC-5 cells as detected by Alamar blue staining; assay type: toxicity, cell-based, MRC5; details: homo sapiens, read-out: TC50 (the source's name)
[6] = Plasma protein binding determined at 10uM by LC-MS/MS.; details: human
[7] = Concentration required to kill 50% MRC5 cells as detected by Alamar blue staining; details: homo sapiens, read-out: TC50 (the source's name)
[8] = Percentage of parent compound remaining after incubation for 30 minutes with cyropreserved mouse hepatocytes at a concentration of 1uM compound and […], determined by LCMS; assay type: ADME, tissue-based, Hepatocyte; details: cryopreserved mouse hepatocytes, read-out: Stability
Procedure, shortened: (§2)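 Compound was incubated at 1 µM final (2 µM working solution mixed 1:1 with hepatocyte suspension) in supplemented KHB pH 7.4. Conditions: 37 °C, 5% CO2, gentle mixing, duplicates. Reaction quenched with ice-cold acetonitrile containing standard; analysed by LC-MS/MS. % remaining = AUC at t / AUC at T0.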

[9] = Mean oral bioavailability in Swiss albino male mice at […] per compound (administered in a mixture of 5 compounds to 3 mice) assessed by LCMS/MS.; note: dose 2.5 mg/kg; assay type: ADME, organism-based; details: male, Swiss albino, mouse, in vivo, read-out: Bioavailability
[10] = Mean AUC inf in Swiss albino male mice at 1 mg/kg per compound (administered iv in a mixture of 5 compounds to 3 mice) assessed by LCMS/MS.; assay type: ADME, organism-based; details: male, Swiss albino, mouse, in vivo
Procedure, shortened: (§3)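 Male Swiss albino mice (~30 g), 3 per experiment, mostly dosed as mixtures of 5 compounds iv via the lateral tail vein. Vehicle: 10% DMSO/90% 50 mM Na2HPO4 with 0.5% Tween-80. Blood sampled at 5, 15, 30 min and 1, 2, 4, 8, 24 h. Plasma stored at −20 °C and quantified by LC-MS after acetonitrile precipitation.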

[11] = Mean observed clearance in Swiss albino male mice at 1 mg/kg per compound (administered iv in a mixture of 5 compounds to 3 mice) assessed by LCMS/MS.; assay type: ADME, organism-based; details: male, Swiss albino, mouse, in vivo, read-out: Clearance (converted); procedure, shortened: as §3
[12] = Mean volume of distribution at steady state in Swiss albino male mice at 1 mg/kg per compound (administered iv in a mixture of 5 compounds to 3 mice) assessed by LCMS/MS.; assay type: ADME, organism-based; details: mouse, in vivo, read-out: Volume
Procedure, shortened: (§4)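 Male Swiss albino mice (~30 g), 3 per experiment, mostly dosed as mixtures of 5 compounds iv via the lateral tail vein. Vehicle: 10% DMSO/90% 50 mM Na2HPO4 with 0.5% Tween-80. Plasma stored at −20 °C and quantified by LC-MS after acetonitrile precipitation.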

[13] = Mean half-life in Swiss albino male mice at 1 mg/kg per compound (administered iv in a mixture of 5 compounds to 3 mice) assessed by LCMS/MS.; assay type: ADME, organism-based; details: mouse, in vivo; procedure, shortened: as §4
[14] = Mean plasma concentration at 24h in Swiss albino male mice at […] per compound (administered orally in a mixture of 5 compounds to 3 mice) assessed by LCMS/MS.; assay type: ADME, organism-based; details: mouse, po
[15] = Mean plasma concentration at 4h in Swiss albino male mice at […] per compound (administered orally in a mixture of 5 compounds to 3 mice) assessed by LCMS/MS.; assay type: ADME, organism-based; details: mouse, po
[16] = Mean time to peak plasma concentration in Swiss albino male mice at […] per compound (administered orally in a mixture of 5 compounds to 3 mice) assessed by LCMS/MS.; assay type: ADME, organism-based; details: mouse, po
[17] = Percentage of parent compound remaining after incubation for 90 minutes with cyropreserved human hepatocytes at a concentration of 1uM compound and 1 million cells/uL, determined by LCMS/MS; assay type: ADME, tissue-based, Hepatocyte; details: cryopreserved human hepatocytes, read-out: Stability; procedure, shortened: as §2
[18] = Plasma protein binding determined at 10uM by LC-MS/MS.; assay type: ADME, cell-free
Procedure, shortened: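 Equilibrium dialysis of plasma spiked at 10 µM (0.1% DMSO) against PBS pH 7.4, 6 h at 37 °C, duplicates. Both chambers analysed by LC-MS/MS after acetonitrile precipitation. % free = buffer/plasma area ratio; recovery also calculated.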

[19] = Percentage of parent compound remaining after incubation for 90 minutes with cyropreserved mouse hepatocytes at a concentration of 1uM compound and […], determined by LCMS; assay type: ADME, tissue-based, Hepatocyte; details: cryopreserved mouse hepatocytes, read-out: Stability; procedure, shortened: as §2
[20] = Solubility at 25 degC of compound (diluted from DMSO) in FaSSIF at pH 6.5 (2.24 g/l of SIF powder [Na-taurocholate: 3.0mM, Lecithin:0.75mM, Pancreatin:10mg/ml], 0.42 g/l of NaOH, 4.4 g/l NaH₂PO₄ monobasic dihydrate, 6.19 g/l NaCl) determined after 24h (1h sonication, 22h shaking, 1h sonication) by LCMS/MS; assay type: physicochemical
[21] = Solubility at 25 degC of compound (diluted from DMSO) in FeSSIF at pH 5.0 (11.2 g/l of SIF powder [Na-taurocholate: 15.0mM, Lecithin:3.75mM, Pancreatin:40mg/ml], 4.04 g/l of NaOH, 8.65 g/l Glacial Acetic Acid, 11.87 g/l NaCl) determined after 24h (1h sonication, 22h shaking, 1h sonication) by LCMS/MS; assay type: physicochemical
[22] = Concentration of drug in plasma at 24h following oral drug adminstration at given dose. Determined by LCMS/MS; assay type: ADME, organism-based; details: CD1, mouse
Procedure, shortened: (§5)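 Plasma sampled from the mice of the efficacy experiments, each animal sampled once: one animal per group at 1, 4 and 8 h, two per group at 24 h. Plasma prepared by acetonitrile protein precipitation and analysed by LC-MS against a 10-point calibration line spiked in blank matrix, with QCs at three or more levels.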

[23] = Concentration of drug in plasma at 4h following oral drug adminstration at given dose. Determined by LCMS/MS; assay type: ADME, organism-based; details: CD1, mouse; procedure, shortened: as §5
Schistosoma mansoni [24] = test: Percentage of worms remaining following treatment of female CD1 mice infected with S. mansoni worms (21 day old - juvenile or 42 day old - adult) with compound by oral gavage. Worms were recovered by portal perfusion with citrate saline 8-14 days post treatment and counted. Percentages are from a mean of 5 or 6 animals.; assay type: functional, Mus musculus; parameters: concentration or dose not given beside the values
Procedure, shortened: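 Female CD1 mice were infected subcutaneously with 150 cercariae and treated at day 21 (juvenile) or day 42 (adult). Single oral gavage, or two doses 12 h apart, given in 7% Tween-80/3% ethanol/water (sonicated) or in 1:19 DMSO:corn oil. Controls received vehicle only. Worm recoveries are group means, n = 5–6.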

[25] = Concentration required to kill 50% HepG2 cells as detected by MTT staining; assay type: toxicity, cell-based; details: homo sapiens, read-out: TC50 (the source's name)
[26] = Percentage of parent compound remaining after incubation for 30 minutes with cyropreserved human hepatocytes at a concentration of 1uM compound and 1 million cells/uL, determined by LCMS/MS; assay type: ADME, tissue-based, Hepatocyte; details: cryopreserved human hepatocytes, read-out: Stability; procedure, shortened: as §2
[27] = Plasma protein binding determined at 1uM by LC-MS/MS.; assay type: ADME, cell-free
Schistosoma haematobium = test: Concentration required to kill 50% of 84 day old worms 5 days after drug treatment.; assay type: functional, organism-based; details: Egyptian, 120 h
Schistosoma japonicum = test: as §1; assay type: functional, organism-based; details: Chinese, 120 h

Lipophilicity [1]	solubility kinetic at 24 h [2]	remaining at 0.5 h, 1 µM [8]	bioavailability [9]	AUC(0-inf) [10]	clearance [11]	Vd [12]	half-life [13]	concentration at 24 h [14]	concentration at 4 h [15]	Tmax [16]	Binding ([18]; human)	Binding ([18]; mouse)	remaining at 1.5 h, 1 µM [19]	concentration at 24 h [22]	SMILES	EC50 (Schistosoma mansoni [3])	EC50 (Schistosoma mansoni [4])	CC50 [5]	Efficacy (Schistosoma mansoni [24])	CC50 [25]	also measured
4.92 =	2.62 µM (≈ 0.978 µg/mL)														COc1ccc(-c2cnc3cnc(-c4cccc(C(C)C)c4)cn23)cc1OC	1340 nM	2570 nM	27800 nM			Binding [6]: 99.985%
3.62 =	0.383 µM (≈ 0.126 µg/mL)														CC(C)c1cccc(-c2cn3c(-c4ccc(O)cc4)cnc3cn2)c1	1340 nM	1500 nM	30000 nM			CC50 [7]: > 30000 nM
3.56 =	2.29 µM (≈ 0.823 µg/mL)	26.4%													COc1ccc(-c2cnc3cnc(-c4cccc(C(C)C)c4)cn23)cc1O	263 nM	486 nM	18600 nM			CC50 [7]: 18600 nM
6.33 =	0.742 µM (≈ 0.362 µg/mL)		83.2%	2210 ng·h/mL	3.82 mL/min/kg	7.32 L/kg	24.7 h	123 ng/mL	208 ng/mL	0.25 h	99.9955%	99.9935%	61.5%	10.4 ng/mL	CCc1nc2cnc(-c3ccc(F)c(C(F)(F)C(F)(F)F)c3)cn2c1-c1c(F)cc(O)cc1F	9.11 nM	13.6 nM		49.1%	7230 nM	remaining at 1.5 h, 1 µM [17]: 41.7%; solubility kinetic at 24 h [20]: 111 µM (≈ 54.1 µg/mL); solubility kinetic at 24 h [21]: 200 µM (≈ 97.5 µg/mL); concentration at 4 h [23]: 104 ng/mL
4.34 =		83.8%	69.6%	3800 ng·h/mL	2.25 mL/min/kg	1.94 L/kg		151 ng/mL	680 ng/mL	0.25 h	100%	99.975%	53%	460 ng/mL	Oc1cc(F)c(-c2c(C3CC3)nc3cnc(-c4ccc(F)c(C(F)(F)F)c4)cn23)c(F)c1	44.3 nM	33.7 nM		75%	8900 nM	remaining at 0.5 h, 1 µM [26]: 42.1%; concentration at 4 h [23]: 1040 ng/mL
3.63 =	2.11 µM (≈ 0.902 µg/mL)	36.2%	7.84%	105 ng·h/mL	79.2 mL/min/kg	5.13 L/kg	1.92 h	0.1 ng/mL	3.5 ng/mL	0.25 h		99.93%			COc1ccc(-c2c(C(C)C)nc3cnc(-c4cccc(C(F)(F)F)c4)cn23)cc1O	< 82 nM	65.9 nM	21900 nM		> 11100 nM	Binding ([27]; human): 100%; Binding ([27]; mouse): 100%; EC50 (Schistosoma haematobium): 61.2 nM; EC50 (Schistosoma japonicum): 85 nM
4.7 =	1.42 µM (≈ 0.647 µg/mL)	81.9%	95.8%	2450 ng·h/mL	3.43 mL/min/kg	4.37 L/kg	16.2 h	176 ng/mL	376 ng/mL	1 h	100%	100%	79.5%	60.4 ng/mL	Fc1ccc(-c2cn3c(-c4ccc5[nH]ncc5c4F)c(C4CC4)nc3cn2)cc1C(F)(F)F	50.7 nM	36.1 nM		88%	16100 nM	remaining at 0.5 h, 1 µM [26]: 95.2%; concentration at 4 h [23]: 75 ng/mL
															O=C(C1CCCCC1)N1CC(=O)N2CCc3ccccc3C2C1 (configuration not stated) [PRAZIQUANTEL]	300 nM	4700 nM	> 50000 nM	79%		EC50 (Schistosoma haematobium): 84.4 nM; EC50 (Schistosoma japonicum): 161 nM
